# CAL PDZ FP-1 – untagged CAL PDZ binding inhibitors, primary screen, biochemical, fluorescence polarization, HTS; purified CAL PDZ, TMR-peptide fluorescence polarization, 1 h; inhibition, % at 24.9 µM; hit rate 0.92% among 300,000;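 active = mean inhibition of at least 30% with at least half of replicates also reaching 30%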;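 also: 0% = DMSO neutral control and 100% = excess unlabeled competitor peptide PRC23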
# CAL PDZ FP-2 – CAL PDZ peptide-binding inhibitors, primary screen, biochemical, fluorescence polarization, Cer-tagged CAL PDZ, HTS | inhibition, % at 20 µM | hit rate 0.02% among 330,000 | purified CAL PDZ, TMR-peptide fluorescence polarization, 1 h;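 active = highest replicate inhibition of at least 40%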;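 also: plate controls were DMSO neutral control wells for no effect and unlabeled competitor peptide control wells for full effect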
#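 Read-out basis: mP drop reported as inhibition | Assay system: Tagged CAL PDZ protein CerCALP, purified | Benchmarks: Unlabelled peptide for full inhibition, DMSO wells as neutral | Schedule: 1 h incubation at room temperature before polarization reading | Buffer or medium: Sodium phosphate/NaCl buffer pH 7.4 with TCEP, IgG, Thesit | Doses: Single point, 20 µM | Measured by: Fluorescence polarization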
# ARNT-TACC3 inh – disruptors of ARNT/TACC3 protein interaction, primary screen, biochemical, AlphaScreen, single concentration; AlphaScreen His-ARNT PAS-B/GST-TACC3 binding, luminescence; TACC3 fragment carries E629A point mutation; hit rate 0.66% among 390,000; inhibition, % at 9.99 µM; AID 623870, 2012;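 active = mean inhibition of replicates at least 50% and at least half of replicates each reaching 50%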;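 also: 0% = complete ARNT plus TACC3 wells and 100% = ARNT alone without TACC3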
# * hit, by the source's call; · = no result shown; + = active, no number. Compounds with a hit are over-represented: about 1.2% of the library has one in this group of screens.
SMILES,CAL PDZ FP-1,CAL PDZ FP-2,ARNT-TACC3 inh
CCNC(=O)C[C@@H]1CC[C@H]2[C@@H](COc3ccc(NC(=O)c4ccc5c(c4)OCO5)cc3C(=O)N2C)O1,·,·,-6
COc1ccc(S(=O)(=O)Nc2ccc3c(c2)C(=O)N([C@@H](C)CO)C[C@@H](C)[C@H](CN(C)S(=O)(=O)c2ccc(OC)cc2)OCCCC[C@@H](C)O3)cc1,·,·,-5
COc1ccc(NC(=O)N(C)C[C@@H]2OCCCC[C@H](C)Oc3ccc(NC(=O)CCC(F)(F)F)cc3C(=O)N([C@@H](C)CO)C[C@@H]2C)cc1,·,·,-4
C[C@@H]1CN([C@H](C)CO)S(=O)(=O)c2ccc(C3=CCCC3)cc2O[C@@H]1CN(C)C(=O)C1CCOCC1,·,·,-3
CC(=O)n1c2ccccc2c2nc3ccccc3nc21,-6,-15,-6
O=C(O)c1ccc(/C=C/c2nc3ccccc3c(=O)[nH]2)cc1,+,2,-5
O=C(c1ccccn1)N1CC=C(c2ccccc2)CC1,194*,-1,3
N#Cc1cccc2c1-c1ccccc1/C2=N/NC(N)=S,56*,0,13
Cc1ccc(S(=O)(=O)Nc2ccc3c(c2)C(=O)N([C@@H](C)CO)C[C@H](C)[C@H](CN(C)S(C)(=O)=O)O3)cc1,·,·,0
CN1CCC(=O)N(CCOc2ccccc2)CC1,-2,0,60*
C[C@H](CO)N1C[C@H](C)[C@H](CN(C)Cc2ccncc2)Oc2c(NS(=O)(=O)c3ccc(F)cc3)cccc2C1=O,·,·,-7
CCSc1nnc(NC(=O)CSc2nncc(=O)n2N)s1,0,0,70*
CC(C)N=c1scc(-c2cccs2)n1/N=C/c1ccc(O)c(O)c1O,-4,0,59*
CC(=O)N(C)C[C@@H]1Oc2cc(C#Cc3ccc(F)cc3)ccc2S(=O)(=O)N([C@H](C)CO)C[C@@H]1C,·,·,1
COCC(=O)Nc1ccc2c(c1)[C@H]1C[C@H](CC(=O)NCc3ccc(Cl)cc3)O[C@H](CO)[C@H]1O2,·,·,4
COc1ccccc1Nc1nc(N)nc(CN2CCN(Cc3ccccc3)CC2)n1,8,-2,19
C[C@@H]1CCCCO[C@H](CN(C)C(=O)CCC(F)(F)F)[C@@H](C)CN([C@@H](C)CO)C(=O)c2cc(N(C)C)ccc2O1,·,·,11
CN(C)C(=O)[C@H]1[C@H](CO)[C@H]2Cn3c(cccc3=O)[C@@H]1N2C(=O)c1ccccc1,·,·,2
COc1cc2c(cc1OC)-c1cc(Nc3ccc(C)cc3)nc(=O)n1CC2,-9,-3,21
C[C@H](CO)N1C[C@H](C)[C@@H](CN(C)C(=O)c2ccccn2)Oc2cc(C#Cc3ccc(F)cc3)ccc2S1(=O)=O,·,·,4
C/C(=N\NC(=O)CC#N)c1cc2ccccc2oc1=O,0,0,21*
C[C@@H]1CN([C@@H](C)CO)C(=O)CCCn2cc(nn2)CO[C@H]1CN(C)Cc1cccc(C(F)(F)F)c1,·,·,-5
CCCCOC(=O)c1ccc(OC(=O)c2cccnc2)cc1,33*,0,-8
COc1cc(CNCc2ccccn2)ccc1OCc1ccccc1Cl,0,0,30
CCOc1cc(C2NN=C(c3ccc(C)cc3)S2)ccc1O (stereo not given),3,-1,4
SMILES,CAL PDZ FP-1,CAL PDZ FP-2,ARNT-TACC3 inh
CCCN1CCC(NC(=O)Nc2cc(Cl)ccc2OC)CC1,36*,-1,1
C[C@H](NC(=O)C[C@H]1CC[C@H]2[C@@H](COC[C@H](O)CN2Cc2cc(F)ccc2F)O1)c1ccccc1,·,·,-7
O=C(C[C@H]1C=C[C@@H](NC(=O)C2CCC2)[C@@H](CO)O1)NC1CCC1,·,·,-11
Cc1ccc(C)c(CSc2nnc(-c3ccccn3)n2N)c1,-1,0,-1
C[C@H]1CN([C@@H](C)CO)C(=O)Cc2cc(NC(=O)C3CCCCC3)ccc2O[C@@H]1CN(C)Cc1ccncc1,·,·,-1
O=C(CSc1ccc(-c2cccc([N+](=O)[O-])c2)nn1)NCc1ccccc1,0,0,0
Cc1ccc(S(=O)(=O)N2CCCCC2)cc1NC(=O)COC(=O)C1(C)CC1(Cl)Cl (stereo not given),67*,0,-1
CNC[C@H]1Oc2ccc(NC(=O)C3CC3)cc2CC(=O)N([C@H](C)CO)C[C@H]1C,·,·,-6
CN(C)CC(=O)Nc1ccc2c(c1)[C@H]1C[C@H](CC(=O)NCc3ccccc3F)O[C@H](CO)[C@H]1O2,·,·,2
CC1C=NC(S(=O)(=O)N2CC[C@H]3[C@@H](CO)N(C)c4ccc(-c5ccccc5F)cc4[C@H]32)=N1 (stereo not given in full),·,·,2
CO[C@H]1CN(C)C(=O)c2ccc(NC(C)=O)cc2OC[C@@H](C)N(S(=O)(=O)c2cn(C)cn2)C[C@@H]1C,·,·,-8
Cc1cccc(Cn2c(C)c(C)c3cc(C(=O)NCCN4CCOCC4)ccc32)c1,22,-3,13
O=S(=O)(Nc1ccc2cn[nH]c2c1)c1ccc(C(F)(F)F)cc1,-1,-1,-6
O=C(NCc1cccnc1)c1ccc(Cn2c(=S)[nH]c3ccc(Br)cc3c2=O)cc1,+,23,-6
C[C@H]1CN([C@@H](C)CO)S(=O)(=O)c2ccc(-c3cccc(C#N)c3)cc2O[C@@H]1CN(C)C(=O)Nc1cc(F)ccc1F,·,·,-3
CC(Nc1nc(-c2ccccc2)nc2ccccc12)c1ccccc1 (stereo not given),·,-1,22
Cc1cccc(NC(=O)CSc2cccc3cccnc23)c1C,-4,-1,84*
CO[C@@H]1CN(C)C(=O)c2cc(NC(=O)Nc3cccc(F)c3)ccc2OC[C@@H](C)N(C(=O)Nc2c(C)noc2C)C[C@@H]1C,·,·,2
C#CCOCCOCCOCCNc1nc(N2CCN(C(=O)[C@H](CCCCN)n3cc(CN)nn3)CC2)nc(N2CCN(C(=O)[C@H](CCCCN)n3cc([C@@H](N)CC(N)=O)nn3)CC2)n1,1,1,36
COc1ccc(/C=C(/NC(=O)c2ccccc2)C(=O)NCCCn2ccnc2)cc1OC,3,0,5
CCCNC(=O)N(C)C[C@H]1Oc2cc(C#CCN(C)C)ccc2S(=O)(=O)N([C@H](C)CO)C[C@H]1C,·,·,13
OCC1(CCOc2ccccc2)CCN(Cc2cccn2-c2ncccn2)CC1,56*,-1,2
CO[C@H]1CN(C)C(=O)c2cc(NS(=O)(=O)c3ccc(C)cc3)ccc2OC[C@H](C)N(Cc2nccs2)C[C@H]1C,·,·,1
N#Cc1c(C(F)(F)F)cc(-c2ccccc2)[nH]c1=O,36*,-2,-4
CN1c2ccc(-c3ccccc3)cc2[C@@H]2[C@@H](CCN2C(=O)Nc2ccccc2F)[C@@H]1CO,·,·,3
C#CCOCCOCCOCCNc1nc(N2CCN(C(=O)CCCCCCCCCCNC(=O)[C@@H](CCC(=O)O)n3cc(CCCCCN)nn3)CC2)nc(N2CCN(C(=O)CCCCCCCCCCNC(=O)[C@H]([C@@H](C)CC)n3cc(CCCCCN)nn3)CC2)n1,-7,-6,49*
NCCNC(=O)c1c(O)c2cccc3c2n(c1=O)CCC3,-2,0,2

# Assay outcomes: PubChem BioAssay, Broad Institute
